Source: ChEMBL document CHEMBL2346664, “Synthesis, characterization and in vitro anticancer evaluation of novel 1,2,4-triazolin-3-one derivatives” (2013)

Assays:
Assay type in all cases: functional
SNB-19 = test: Growth inhibition of human SNB19 cells assessed as cell growth at 10 '-4 M after 48 hrs by sulforhodamine B assay; conditions: SNB-19, 48 h, read-out: Activity
NCI-H522 [1] = test: Growth inhibition of human NCI-H522 cells assessed as cell growth at 10 '-5 M after 48 hrs by sulforhodamine B assay; conditions: NCI-H522, 48 h, read-out: Activity
HCT-15 = test: Growth inhibition of human HCT15 cells assessed as cell growth at 10 '-5 M after 48 hrs by sulforhodamine B assay; conditions: HCT-15, 48 h, read-out: Activity
SNB-75 = test: Growth inhibition of human SNB75 cells after 48 hrs by sulforhodamine B assay; conditions: SNB-75, 48 h, read-out: LD50 (the source's name)
CAKI-1 = test: Growth inhibition of human CAKI-1 cells assessed as cell growth at 10 '-7 M after 48 hrs by sulforhodamine B assay; conditions: CAKI-1, 48 h, read-out: Activity
How it was run: (§1)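 Percent growth at each of the five concentrations of the 48 h continuous-exposure NCI SRB screen. Drug stocks were in DMSO at 400× the top final concentration and diluted in medium with gentamicin. Growth was calculated as [(Ti-Tz)/(C-Tz)]×100 when Ti ≥ Tz, or [(Ti-Tz)/Tz]×100 when Ti < Tz. Tz plates were fixed at drug addition; untreated wells served as control. Absorbance was read at 515 nm.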

MDA-MB-468 = test: Growth inhibition of human MDA-MB-468 cells assessed as cell growth at 10 '-8 M after 48 hrs by sulforhodamine B assay; conditions: MDA-MB-468, 48 h, read-out: Activity
HL-60(TB) = test: Growth inhibition of human HL-60(TB) cells assessed as cell growth at 10 '-4 M after 48 hrs by sulforhodamine B assay; conditions: HL-60, 48 h, read-out: Activity
How it was run: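 Five-dose NCI protocol with final concentrations of 0.01–100 µM and drug diluted from a DMSO stock (400× the top concentration) in medium with gentamicin. Cells were pre-incubated 24 h, then exposed 48 h at 37 °C. Suspension cells were fixed with 16% final TCA, SRB-stained and read at 515 nm. Percentage growth at each level was [(Ti−Tz)/(C−Tz)]×100, or [(Ti−Tz)/Tz]×100 when Ti < Tz.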

NCI-H522 [2] = test: Growth inhibition of human NCI-H522 cells assessed as growth inhibition at 10 uM after 48 hrs by sulforhodamine B assay; conditions: NCI-H522, 48 h, read-out: GI
SF-295 [3] = test: Growth inhibition of human SF295 cells assessed as cell growth at 10 uM after 48 hrs by sulforhodamine B assay; conditions: SF-295, 48 h, read-out: Activity
HCT-116 = test: Growth inhibition of human HCT116 cells assessed as cell growth at 10 '-8 M after 48 hrs by sulforhodamine B assay; conditions: HCT-116, 48 h, read-out: Activity
NCI-H322M = test: Growth inhibition of human NCI-H322M cells assessed as growth inhibition at 10 uM after 48 hrs by sulforhodamine B assay; conditions: read-out: GI
SF-539 [4] = test: Growth inhibition of human SF539 cells assessed as cell growth at 10 '-6 M after 48 hrs by sulforhodamine B assay; conditions: SF-539, 48 h, read-out: Activity
[5] = Growth inhibition of human NCI-ADR-RES cells assessed as growth inhibition at 10 uM after 48 hrs by sulforhodamine B assay; conditions: read-out: GI
SF-539 [6] = test: Growth inhibition of human SF539 cells assessed as cell growth at 10 '-8 M after 48 hrs by sulforhodamine B assay; conditions: SF-539, 48 h, read-out: Activity
[7] = Growth inhibition of human […] cells assessed as cell growth at 10 uM after 48 hrs by sulforhodamine B assay; conditions: read-out: Activity
How it was run: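 NCI-60 primary screen at a single dose of 10^-5 M. Output is mean growth percent of treated cells relative to untreated controls, where values between 0 and 100 indicate growth inhibition and values below 0 indicate cytotoxicity. Cells were plated 24 h before drug, incubated 48 h at 37 °C, 5% CO2, and stained with SRB after TCA fixation. Suspension cells were fixed with 80% TCA (16% final).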

ACHN = test: Growth inhibition of human ACHN cells assessed as growth inhibition at 10 uM after 48 hrs by sulforhodamine B assay; conditions: read-out: GI
How it was run: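 Percent growth inhibition from the single 10^-5 M NCI-60 screen, reported as 100 minus growth percent. Growth percent was measured after 48 h drug exposure at 37 °C, 5% CO2, using TCA fixation, SRB staining and absorbance at 515 nm, against untreated controls and time-zero plates.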

TK-10 = test: Growth inhibition of human TK10 cells assessed as cell growth at 10 '-5 M after 48 hrs by sulforhodamine B assay; conditions: TK-10, 48 h, read-out: Activity
MDA-MB-231 = test: Growth inhibition of human MDA-MB-231 cells assessed as cell growth at 10 '-4 M after 48 hrs by sulforhodamine B assay; conditions: MDA-MB-231, 48 h, read-out: Activity
SK-MEL-28 = test: Growth inhibition of human SK-MEL-28 cells assessed as cell growth at 10 '-4 M after 48 hrs by sulforhodamine B assay; conditions: SK-MEL-28, 48 h, read-out: Activity
A549 = test: Growth inhibition of human A549 cells assessed as cell growth at 10 '-5 M after 48 hrs by sulforhodamine B assay; conditions: A549, 48 h, read-out: Activity; how it was run: as §1
SK-MEL-5 = test: Growth inhibition of human SK-MEL-5 cells assessed as cell growth at 10 '-5 M after 48 hrs by sulforhodamine B assay; conditions: SK-MEL-5, 48 h, read-out: Activity
SR [8] = test: Growth inhibition of human SR cells after 48 hrs by sulforhodamine B assay
SF-295 [9] = test: Growth inhibition of human SF295 cells assessed as cell growth at 10 '-8 M after 48 hrs by sulforhodamine B assay; conditions: SF-295, 48 h, read-out: Activity
UACC-257 = test: Growth inhibition of human UACC257 cells assessed as cell growth at 10 '-4 M after 48 hrs by sulforhodamine B assay; conditions: UACC-257, 48 h, read-out: Activity
MCF7 = test: Growth inhibition of human MCF7 cells assessed as growth inhibition at 10 uM after 48 hrs by sulforhodamine B assay; conditions: MCF7, 48 h, read-out: GI
SR [10] = test: Growth inhibition of human SR cells assessed as cell growth at 10 '-5 M after 48 hrs by sulforhodamine B assay; conditions: read-out: Activity
U-251 = test: Growth inhibition of human U251 cells assessed as cell growth at 10 '-5 M after 48 hrs by sulforhodamine B assay; conditions: U-251, 48 h, read-out: Activity

With `Cc1cc(=O)oc2cc(OCCn3c(C)nn(-c4ccc(Cl)cc4)c3=O)ccc12` as the compound, how does the growth at 100 µM (SNB-19) read?
The growth at 100 µM was 20%.

What about the growth at 10 µM (NCI-H522 [1]) of the same compound?
The growth at 10 µM was 24%.

What about the growth at 10 µM (HCT-15) of the same compound?
Its growth at 10 µM is 20%.

What about the CC50 (SNB-75) of the same compound?
Its CC50 is > 1 µM.

What about the growth at 0.1 µM (CAKI-1) of the same compound?
The growth at 0.1 µM was 92%.

And the growth at 0.01 µM (MDA-MB-468)?
The growth at 0.01 µM was 94%.

What about the growth at 100 µM (HL-60(TB)) of the same compound?
The growth at 100 µM was 1%.

And the inhibition of growth at 10 µM (NCI-H522 [2])?
Its inhibition of growth at 10 µM is 82.8%.

What about the growth at 10 µM (SF-295 [3]) of the same compound?
The growth at 10 µM was 14%.

What about the growth at 0.01 µM (HCT-116) of the same compound?
The growth at 0.01 µM was 101%.

And the inhibition of growth at 10 µM (NCI-H322M)?
Its inhibition of growth at 10 µM is 41.3%.

What about the growth at 1 µM (SF-539 [4]) of the same compound?
Its growth at 1 µM is 88%.

What about the inhibition of growth at 10 µM [5] of the same compound?
Its inhibition of growth at 10 µM is 75.3%.

And the growth at 0.01 µM (SF-539 [6])?
The growth at 0.01 µM was 102%.

And the growth at 10 µM [7]?
The growth at 10 µM was 32.9%.

And the inhibition of growth at 10 µM (ACHN)?
The inhibition of growth at 10 µM was 58.1%.

What about the growth at 10 µM (TK-10) of the same compound?
Its growth at 10 µM is 58%.

What about the growth at 100 µM (MDA-MB-231) of the same compound?
The growth at 100 µM was 11%.

What about the growth at 100 µM (SK-MEL-28) of the same compound?
Its growth at 100 µM is 33%.

What about the growth at 10 µM (A549) of the same compound?
Its growth at 10 µM is 37%.

What about the growth at 10 µM (SK-MEL-5) of the same compound?
Its growth at 10 µM is 13%.

And the GI50 (SR [8])?
Its GI50 is 4.97 µM.

And the TGI (SR [8])?
Its TGI is 6.67 µM.

What about the CC50 (SR [8]; read-out: LD50 (the source's name)) of the same compound?
Its CC50 is > 1 µM.

What about the growth at 0.01 µM (SF-295 [9]) of the same compound?
The growth at 0.01 µM was 94%.

What about the growth at 100 µM (UACC-257) of the same compound?
Its growth at 100 µM is 53%.

What about the inhibition of growth at 10 µM (MCF7) of the same compound?
Its inhibition of growth at 10 µM is 84.2%.

And the growth at 10 µM (SR [10])?
Its growth at 10 µM is -6%.

And the growth at 10 µM (U-251)?
The growth at 10 µM was 27%.
